HSF1 inh = HSF1 inhibition. NIH3T3-HGL HSE-luciferase, MG132-induced, luminescence 8 h; active compounds read low. activity change, negative = inhibition, % at 7.5 µM (by protocol). 300,000 compounds, 0.77% hits. AID 2098;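 active means more than half of replicate wells show activity change below -50%, luminescence cut by over half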;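 further: luciferase reports HSF-1 transcriptional activity via heat shock element; 0% = median of DMSO wells and -100% = zero luminescence signal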
Calb FLC = C. albicans growth modulation with fluconazole | C. albicans CaCi-2 + fluconazole, Alamar Blue growth, 48 h | growth inhibition, % (test concentration not listed) | 300,000 compounds, 0.57% hits;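 active means growth inhibition above about 58% in most replicates, limit read from the data, passing the limit was not always enough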;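 further: all wells also contain fluconazole at 8 µg/ml as a sub-toxic cotreatment; 0% = median of DMSO wells and 100% = median of geldanamycin control wells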
T cruzi repl = blocks replication of Trypanosoma cruzi; T. cruzi beta-gal in NIH3T3, luminescence, 90 h; 300,000 compounds, 1.4% hits; inhibition, % (no concentration beside the values); AID 1885;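 active means mean inhibition across valid replicates above about 55%, limit read from the data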;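 further: signal also drops with host cell toxicity which is not excluded here; 0% = plate median of DMSO wells and 100% = zero luminescence signal; higher percent means less beta-gal luminescence so fewer parasites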
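Incubation – ≥90 h infection period, 3 h prior cell attachment · System – NIH/3T3 fibroblasts plus reporter T. cruzi · Doses – compound pinned at 50 nL/well, DMSO · Read-out basis – percent inhibition of parasite-derived β-gal signal · Signal – luminescent β-galactosidase signal after 60 min lysis · Also added – 5000 T. cruzi trypomastigotes/well · Medium – Low-serum DMEM with 2% FBS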
HIF act = HIF pathway transcriptional activation; activation, % at 7.5 µM (by protocol); U2OS HRE-luciferase reporter, luminescence; normalized: DMSO 0%, desferrioxamine 100%; 300,000 compounds, 0.32% hits; AID 1910;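 active means mean activation of at least 10% of the iron chelator positive control signal, with at least half of replicates also reaching 10%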
HSF-1 act = increases HSF-1 driven luciferase reporter signal | AID 504408 | 300,000 compounds, 1.7% hits | NIH3T3-HGL HSF-1 luciferase reporter, MG132, 8 h; 100% = twice DMSO control signal | activation, % at 9 µM;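 active means mean replicate activation of at least 50% with a set share of replicates each reaching 50%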;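 further: 0% = median of the neutral control wells and 100% = twice that signal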
Active calls of the source: *; ? = inconclusive; . = no result shown. Hits are enriched below; roughly 4.4% of the tested compounds scored in any of these assays.

SMILES	HSF1 inh	Calb FLC	T cruzi repl	HIF act	HSF-1 act
CN1N=C2c3ccccc3CCC2C1c1ccc(F)cc1 (stereo not given)	-8.5	-2.7	-9.0	3.9	-21.5
Cc1ccccc1CCN(C(=O)Cn1nnc2ccccc21)C(C(=O)NCC1CCCO1)c1nc2ccccc2n1C (stereo not given)	1.3	-12.3	10.8	0.0	-1.4
Cc1ccc(S(=O)(=O)N/N=C/c2c(C)nn(-c3ccccc3)c2C)cc1	-53.7*	-3.2	9.1	-0.2	-64.8
O=C(NCCc1nc2ccccc2[nH]1)c1ccc(F)cc1	-4.8	4.4	-8.4	0.0	-0.2
Cc1ccc(Sc2ccc(NC(=O)CCl)cc2)c(C)c1	41.0	-44.1	44.4	-0.1	75.7*
O=C(CSc1ccc(-c2nc3ccccc3[nH]2)cn1)Nc1ccc2c(c1)OCCO2	5.8	-8.2	20.3	0.2	38.8
COc1ccc(-c2csc(/C(C#N)=C(\O)CSc3nccn3C)n2)cc1OC	-87.7*	1.8	-3.7	-0.1	-90.8
CC1(C)C(=O)Nc2ccccc2N1C(=O)Cn1ncc(Cl)c(Cl)c1=O	29.0	6.8	54.6*	0.1	54.0*
Cc1noc(/C=C/N(C)C)c1S(=O)(=O)N1CCCC(C(=O)NC2CCCCC2)C1 (stereo not given)	-3.6	-1.8	61.8*	-0.2	-15.2
O=C(Nc1ccc(Cc2ccncc2)cc1)c1ccc([N+](=O)[O-])o1	98.3	4.8	30.6	7.0	143.6*
Clc1cccc(OCCN2CCOCC2)c1	1.6	3.2	-10.9	-0.2	-0.2
CCOc1ccc(CO/N=C/c2c(C)[nH]c(=O)[nH]c2=O)cc1	0.0	0.9	4.2	-0.3	-5.7
COc1cccc(C(=O)Nc2nnc(-c3ccccc3)s2)c1OC	26.1	14.0	6.6	3.8	46.7
O=[N+]([O-])c1ccccc1/C=N\Nc1nccs1	40.2	-0.7	-6.1	-0.7	77.9*
CS/C(N)=N/N=C/c1cc(C)ccc1O	86.2	5.7	-11.8	3.4	139.9*
COc1ccc(NC(=O)NCCC2=CCCCC2)cc1	34.2	?	-11.1	1.5	72.1*
COc1ccc(COc2cc(-c3cccc(OC)c3)nc3ccc(NC(=O)c4ccc(C)cc4)cc23)cc1	-28.9	-8.9	23.1	1.5	-24.7
Cc1ccccc1Cn1c(-c2cncs2)nc2ccccc21	65.0	7.8	-12.6	-0.1	68.7*
C#CCN1C(=O)S/C(=C\c2cc3c(cc2OC)OCO3)C1=O	4.4	16.3	-3.7	-1.7	-7.1
Cc1onc(-c2ccccc2)c1-c1csc(N/N=C/c2ccccc2Cl)n1	.	7.5	.	.	.
S=c1[nH]c2cc(Cl)c3cccnc3c2o1	29.4	78.7*	-6.8	-16.8	?
CC(C)c1nnc(NC(=O)c2nc(S(=O)(=O)Cc3ccc(F)cc3)ncc2Cl)s1	-84.1*	-3.5	-25.4	-1.0	-86.9
CCCn1c(CC)nc([N+](=O)[O-])c1Sc1ccc(F)cc1	8.0	112.6*	5.3	-0.3	15.0
Cc1ccc(NS(=O)(=O)c2cc(Br)cnc2N)cc1C	20.0	-1.7	-4.9	0.1	46.9
Cc1nc2ccccc2n2c(-c3ccccc3)c3c(=O)n(C)c(=O)n(C)c3c12	-2.8	13.5	12.8	212.0*	0.0
SMILES	HSF1 inh	Calb FLC	T cruzi repl	HIF act	HSF-1 act
Cc1ccccc1-c1nnc(SCc2ccccc2F)o1	37.6	-3.9	25.1	2.8	74.4*
CCOc1ccc(S(=O)(=O)N2CCC(C(=O)NCCc3ccc(OC)c(OC)c3)CC2)cc1	4.6	-0.5	-17.7	0.0	-11.7
Cc1ccc(S(=O)(=O)N(C)C)cc1NC(=O)COC(=O)c1c(-c2ccccc2)noc1C	14.2	3.7	-19.0	0.3	9.7
COc1cccc(/C=N/n2c(COc3ccccc3)n[nH]c2=S)c1	3.4	-2.2	-3.6	1.0	-14.5
COc1cccc2cc(C(=O)Nc3ccccc3Cl)/c(=N/NS(=O)(=O)c3ccccc3)oc12	0.7	-4.0	-7.1	0.7	14.3
Cc1ccc(-n2ncc3c(SCC(N)=O)ncnc32)cc1C	27.3	8.4	5.1	8.2	67.4*

Screening data (PubChem BioAssay)
